Columns and labels:
[1] = tested on: Human immunodeficiency virus 1; assay: Antiviral activity against HIV1 3B infected in human MT4 cells assessed as inhibition of viral replication after 5 days by MTT assay; type: functional, organism-based; details: Human immunodeficiency virus 1, 3B, MT4, 120 h
Procedure, shortened: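 MT-4 human T lymphoid cells at 1 × 10^5 cells/mL in RPMI 1640 with 10% FBS, penicillin and streptomycin; infected with strain IIIb at multiplicity 0.01, compounds added, 37 °C for 5 days. Viability read by MTT (7.5 mg/mL solution), formazan dissolved in acidic isopropanol with 4% Triton-X, absorbance at 595 nm.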

[2] = molecular target: Human immunodeficiency virus type 1 integrase (Human immunodeficiency virus 1, UniProt Q7ZJM1); assay: Inhibition of HIV1 integrase strand transfer activity
[3] = Cytotoxicity against human MT4 cells after 5 days by MTT assay; type: cell-based
Procedure, shortened: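 Uninfected MT-4 cells at 1 × 10^5 cells/mL in RPMI 1640 with 10% FBS, penicillin and streptomycin, exposed to compounds at 37 °C for 5 days. Viability by MTT (7.5 mg/mL solution); formazan taken up in acidic isopropanol containing 4% Triton-X, read at 595 nm.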

[4] = tested on: Human immunodeficiency virus 1; assay: Antiviral activity against HIV1 infected in human PBMN cells assessed as inhibition of viral replication in presence of 50% human serum; type: functional; details: Human immunodeficiency virus 1, PBMN
[5] = Selectivity index, ratio of CC50 for human MT4 cells to EC50 for HIV1 3B; type: toxicity, cell-based
Procedure, shortened: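 For EC50, cells were infected with HIV-1 IIIb at multiplicity 0.01 before compound was added; for CC50, cells were uninfected. Viability was read by MTT reduction, with formazan dissolved in acidic isopropanol/4% Triton-X and absorbance at 595 nm.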

Human immunodeficiency virus type 1 integrase, sequence (Q7ZJM1 whole entry): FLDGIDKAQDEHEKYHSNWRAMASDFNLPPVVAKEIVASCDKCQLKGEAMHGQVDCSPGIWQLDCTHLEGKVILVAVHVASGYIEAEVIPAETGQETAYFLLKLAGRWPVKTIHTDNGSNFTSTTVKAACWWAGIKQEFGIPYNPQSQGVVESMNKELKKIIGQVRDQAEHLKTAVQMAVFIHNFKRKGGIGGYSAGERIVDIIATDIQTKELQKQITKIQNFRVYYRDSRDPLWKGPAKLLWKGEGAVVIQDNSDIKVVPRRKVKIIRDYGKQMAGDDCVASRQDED

Structure (SMILES) | IC50 [2] [nM] | EC90 [4] [nM] | EC50 [1] [nM] | CC50 at 120 h [3] [nM] | selectivity ratio [5]
O=C(O)c1c[nH]c2ccc(Cc3c(Cl)cccc3Cl)cc2c1=O | 370 |  | > 6000 | 14900 | 
O=C(O)c1cnc2ccc(Cc3ccccc3)cc2c1O |  |  | > 30000 | > 30000 | 
O=C(O)/C(O)=C/C(=O)c1cccc(Cc2ccccc2)c1 |  |  | 440 | > 30000 | 
CC(C)[C@@H](CO)n1cc(C(=O)O)c(=O)c2cc(Cc3cccc(Cl)c3F)ccc21 |  |  | 7.5 | 14000 | 
Cn1cc(C(=O)O)c(=O)c2cc(Cc3ccccc3)ccc21 | 2300 |  | > 30000 | > 30000 | 
Cn1cc(C(=O)C(=O)O)c(=O)c2cc(Cc3ccccc3)ccc21 | > 100000 |  | > 30000 | > 30000 | 
O=C(O)c1cn(CCO)c2cc(C(F)(F)F)c(Cc3cccc(Cl)c3Cl)cc2c1=O | 674 |  | > 6000 | 10000 | 
O=C(O)c1cn(CCO)c2ccc(Cc3cccc(Cl)c3F)cc2c1=O |  |  | 80 | > 6000 | 
COc1cc2c(cc1Cc1cccc(Cl)c1F)c(=O)c(C(=O)O)cn2[C@H](CO)C(C)C |  | 9.8 | 0.9 | 4000 | 
O=C(O)c1c[nH]c2ccc(Cc3ccccc3C(F)(F)F)cc2c1=O | 720 |  | > 6000 | 14800 | 
O=C(O)c1c[nH]c2ccc(Cc3ccccc3F)cc2c1=O | 500 |  | 15900 | > 30000 | 
NC(=O)c1c[nH]c2ccc(Cc3ccccc3)cc2c1=O | > 100000 |  | > 30000 | > 30000 | 
NCCn1cc(C(=O)O)c(=O)c2cc(Cc3cccc(Cl)c3Cl)ccc21 | 215 |  | 570 | 5300 | 
COc1cc2c(cc1Cc1cccc(Cl)c1F)c(=O)c(C(=O)O)cn2CCO |  |  | 20 | 5300 | 
COc1cc2c(cc1Cc1cccc(Cl)c1F)c(=O)c(C(=O)O)cn2[C@@H](CO)C(C)C |  |  | 109 | 4200 | 
COc1ccccc1Cc1ccc2[nH]cc(C(=O)O)c(=O)c2c1 | 1170 |  | > 6000 | 16600 | 
CCOC(=O)c1cnc2ccc(Cc3ccccc3)cc2c1O | > 100000 |  | > 30000 | > 30000 | 
O=C(O)c1c[nH]c2ccc(Cc3cccc(Cl)c3)cc2c1=O | 800 |  | > 6000 | > 6000 | 
O=C(O)c1c[nH]c2ccc(Cc3ccc(Cl)cc3)cc2c1=O | > 100000 |  | > 6000 | > 6000 | 
O=C(O)c1c[nH]c2ccc(Cc3ccccc3Cl)cc2c1=O | 410 |  | > 6000 | > 6000 | 
Cc1ccccc1Cc1ccc2[nH]cc(C(=O)O)c(=O)c2c1 | 1080 |  | > 6000 | 18500 | 
O=C(O)c1c[nH]c2ccc(Cc3cc(Cl)ccc3Cl)cc2c1=O | 250 |  | > 6000 | 13200 | 

The next lines start with results.

IC50 [2] [nM] | EC90 [4] [nM] | Structure (SMILES) | EC50 [1] [nM] | CC50 at 120 h [3] [nM] | selectivity ratio [5]
5.8 |  | CCC[C@@H](CO)n1cc(C(=O)O)c(=O)c2cc(Cc3cccc(Cl)c3F)c(OC)cc21 | 1.3 | 3100 | 
65 |  | CCCCn1cc(C(=O)O)c(=O)c2cc(Cc3cccc(Cl)c3Cl)ccc21 | 2340 | 15000 | 
6.7 |  | COc1cc2c(cc1Cc1cccc(Cl)c1F)c(=O)c(C(=O)O)cn2[C@H](CO)C1CCCCC1 | 2.8 | 3000 | 
21 |  | O=C(O)c1cn(CCO)c2ccc(Cc3cccc(Cl)c3Cl)cc2c1=O | 100 | > 6000 | 
5.6 |  | O=C(O)c1cn([C@H](CO)C2CCCCC2)c2ccc(Cc3cccc(Cl)c3F)cc2c1=O | 7.3 | 7700 | 
43 |  | O=C(O)c1cn(CCO)c2cc(Cl)c(Cc3cccc(Cl)c3Cl)cc2c1=O | 510 | > 6000 | 
9.8 |  | O=C(O)c1cn([C@H](CO)c2ccccc2)c2ccc(Cc3cccc(Cl)c3F)cc2c1=O | 51.6 | 8700 | 
32 |  | O=C(O)Cn1cc(C(=O)O)c(=O)c2cc(Cc3cccc(Cl)c3Cl)ccc21 | 13600 | > 30000 | 
31 |  | CCn1cc(C(=O)O)c(=O)c2cc(Cc3cccc(Cl)c3Cl)ccc21 | 290 | 16200 | 
14.8 |  | C[C@@H](CO)n1cc(C(=O)O)c(=O)c2cc(Cc3cccc(Cl)c3F)ccc21 | 27.7 | 13700 | 
12 |  | COc1cc2c(cc1Cc1cccc(Cl)c1Cl)c(=O)c(C(=O)O)cn2CCO | 60 | 4200 | 
35 |  | NC(=O)Cn1cc(C(=O)O)c(=O)c2cc(Cc3cccc(Cl)c3Cl)ccc21 | 540 | 22600 | 
77 |  | O=C(O)c1cn(CCCO)c2ccc(Cc3cccc(Cl)c3Cl)cc2c1=O | 470 | 15100 | 
55 |  | CCCn1cc(C(=O)O)c(=O)c2cc(Cc3cccc(Cl)c3Cl)ccc21 | 640 | 15600 | 
84 |  | O=C(O)c1cn(CCO)c2ccc(Cc3cccc(Cl)c3Cl)c(F)c2c1=O | 1680 | 14300 | 
83 |  | Cn1cc(C(=O)O)c(=O)c2cc(Cc3cccc(Cl)c3Cl)ccc21 | 450 | 14400 | 
25 |  | O=C(O)c1cn(CCO)c2cc(F)c(Cc3cccc(Cl)c3Cl)cc2c1=O | 130 | 9800 | 
6 |  | CC(C)(C)[C@@H](CO)n1cc(C(=O)O)c(=O)c2cc(Cc3cccc(Cl)c3F)ccc21 | 1.3 | 14400 | 
70 |  | O=C(O)c1c[nH]c2ccc(Cc3cccc(Cl)c3Cl)cc2c1=O | 3400 | 12600 | 
44 |  | O=C(O)c1cn(CCO)c2ccc(Cc3cccc(F)c3Cl)cc2c1=O | 340 | > 6000 | 
50 |  | N#Cc1cc2c(cc1Cc1cccc(Cl)c1Cl)c(=O)c(C(=O)O)cn2CCO | 2000 | 13900 | 
5.8 |  | COc1cc2c(cc1Cc1cccc(Cl)c1F)c(=O)c(C(=O)O)cn2[C@H](CO)C(C)(C)C | 0.6 | 3400 | > 4000
9 |  | CC[C@@H](CO)n1cc(C(=O)O)c(=O)c2cc(Cc3cccc(Cl)c3F)ccc21 | 17.1 | 13000 | 
116 |  | NC(=O)CCn1cc(C(=O)O)c(=O)c2cc(Cc3cccc(Cl)c3Cl)ccc21 | 2040 | 15100 | 
34 |  | O=C(O)c1cn(CCO)c2c(F)cc(Cc3cccc(Cl)c3Cl)cc2c1=O | 530 | > 30000 | 
38 |  | O=C(O)CCn1cc(C(=O)O)c(=O)c2cc(Cc3cccc(Cl)c3Cl)ccc21 | > 30000 | > 30000 | 
26 |  | CC(C)n1cc(C(=O)O)c(=O)c2cc(Cc3cccc(Cl)c3Cl)ccc21 | 330 | > 6000 | 
41 |  | Cc1cc2c(cc1Cc1cccc(Cl)c1Cl)c(=O)c(C(=O)O)cn2CCO | 180 | > 30000 | 
38.3 |  | C[C@H](CO)n1cc(C(=O)O)c(=O)c2cc(Cc3cccc(Cl)c3F)ccc21 | 116 | 14400 | 
8.2 |  | CCC[C@@H](CO)n1cc(C(=O)O)c(=O)c2cc(Cc3cccc(Cl)c3F)ccc21 | 9.8 | 12500 | 
